Test results: ChEMBL document CHEMBL1806446, “Synthesis and evaluation of hermitamides A and B as human voltage-gated sodium channel blockers” (Bioorg Med Chem, 2011)

Assays:
Rattus norvegicus = species: Rattus norvegicus; experiment: Displacement of [3H]batrachotoxin from neurotoxin site 2 of voltage-gated sodium channel in rat forebrain tissue at 10 uM after 60 mins
In short: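 Rat forebrain membranes (10 mg tissue/well) incubated with [3H]-BTX (30–60 Ci/mmol) in 50 mM HEPES pH 7.4 with 130 mM choline chloride, 37 °C, 60 min; test at 10 μM. Stopped by rapid vacuum filtration onto glass fiber filters; bound radioactivity counted against control and expressed as percent displacement. Aconitine (1 μM) positive control.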

[1] = target: Sodium channel protein type 2 subunit alpha (Homo sapiens) (UniProt Q99250); experiment: Inhibition of human voltage-gated sodium channel 1.2 expressed in HEK293 cells at 1 uM by […]; assay type: cell-based
In short: (§1)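 HEK293 cells stably expressing hNav1.2, grown in DMEM/F12 with 10% FBS and G418 at 37 °C. Whole-cell patch clamp at 20–22 °C with ≥75% series resistance compensation. Currents evoked by a 25 ms step from –60 to +10 mV every 15 s. Compound was diluted from DMSO stock into perfusion, ≤0.1% DMSO final, applied after a 3 min control until steady state. Reported as percent block, mean ± SEM.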

[2] = target: Sodium channel protein type 2 subunit alpha (Homo sapiens) (UniProt Q99250); experiment: Inhibition of human voltage-gated sodium channel 1.2 expressed in HEK293 cells at 100 nM by […]; assay type: cell-based; in short: as §1
[3] = target: Sodium channel protein type 2 subunit alpha (Homo sapiens) (UniProt Q99250); experiment: Inhibition of human voltage-gated sodium channel 1.2 expressed in human HEK293 cells at 10 uM by […]; assay type: cell-based; in short: as §1

Sodium channel protein type 2 subunit alpha (Homo sapiens), sequence (Q99250 whole entry, looked up, the tested form may be a part): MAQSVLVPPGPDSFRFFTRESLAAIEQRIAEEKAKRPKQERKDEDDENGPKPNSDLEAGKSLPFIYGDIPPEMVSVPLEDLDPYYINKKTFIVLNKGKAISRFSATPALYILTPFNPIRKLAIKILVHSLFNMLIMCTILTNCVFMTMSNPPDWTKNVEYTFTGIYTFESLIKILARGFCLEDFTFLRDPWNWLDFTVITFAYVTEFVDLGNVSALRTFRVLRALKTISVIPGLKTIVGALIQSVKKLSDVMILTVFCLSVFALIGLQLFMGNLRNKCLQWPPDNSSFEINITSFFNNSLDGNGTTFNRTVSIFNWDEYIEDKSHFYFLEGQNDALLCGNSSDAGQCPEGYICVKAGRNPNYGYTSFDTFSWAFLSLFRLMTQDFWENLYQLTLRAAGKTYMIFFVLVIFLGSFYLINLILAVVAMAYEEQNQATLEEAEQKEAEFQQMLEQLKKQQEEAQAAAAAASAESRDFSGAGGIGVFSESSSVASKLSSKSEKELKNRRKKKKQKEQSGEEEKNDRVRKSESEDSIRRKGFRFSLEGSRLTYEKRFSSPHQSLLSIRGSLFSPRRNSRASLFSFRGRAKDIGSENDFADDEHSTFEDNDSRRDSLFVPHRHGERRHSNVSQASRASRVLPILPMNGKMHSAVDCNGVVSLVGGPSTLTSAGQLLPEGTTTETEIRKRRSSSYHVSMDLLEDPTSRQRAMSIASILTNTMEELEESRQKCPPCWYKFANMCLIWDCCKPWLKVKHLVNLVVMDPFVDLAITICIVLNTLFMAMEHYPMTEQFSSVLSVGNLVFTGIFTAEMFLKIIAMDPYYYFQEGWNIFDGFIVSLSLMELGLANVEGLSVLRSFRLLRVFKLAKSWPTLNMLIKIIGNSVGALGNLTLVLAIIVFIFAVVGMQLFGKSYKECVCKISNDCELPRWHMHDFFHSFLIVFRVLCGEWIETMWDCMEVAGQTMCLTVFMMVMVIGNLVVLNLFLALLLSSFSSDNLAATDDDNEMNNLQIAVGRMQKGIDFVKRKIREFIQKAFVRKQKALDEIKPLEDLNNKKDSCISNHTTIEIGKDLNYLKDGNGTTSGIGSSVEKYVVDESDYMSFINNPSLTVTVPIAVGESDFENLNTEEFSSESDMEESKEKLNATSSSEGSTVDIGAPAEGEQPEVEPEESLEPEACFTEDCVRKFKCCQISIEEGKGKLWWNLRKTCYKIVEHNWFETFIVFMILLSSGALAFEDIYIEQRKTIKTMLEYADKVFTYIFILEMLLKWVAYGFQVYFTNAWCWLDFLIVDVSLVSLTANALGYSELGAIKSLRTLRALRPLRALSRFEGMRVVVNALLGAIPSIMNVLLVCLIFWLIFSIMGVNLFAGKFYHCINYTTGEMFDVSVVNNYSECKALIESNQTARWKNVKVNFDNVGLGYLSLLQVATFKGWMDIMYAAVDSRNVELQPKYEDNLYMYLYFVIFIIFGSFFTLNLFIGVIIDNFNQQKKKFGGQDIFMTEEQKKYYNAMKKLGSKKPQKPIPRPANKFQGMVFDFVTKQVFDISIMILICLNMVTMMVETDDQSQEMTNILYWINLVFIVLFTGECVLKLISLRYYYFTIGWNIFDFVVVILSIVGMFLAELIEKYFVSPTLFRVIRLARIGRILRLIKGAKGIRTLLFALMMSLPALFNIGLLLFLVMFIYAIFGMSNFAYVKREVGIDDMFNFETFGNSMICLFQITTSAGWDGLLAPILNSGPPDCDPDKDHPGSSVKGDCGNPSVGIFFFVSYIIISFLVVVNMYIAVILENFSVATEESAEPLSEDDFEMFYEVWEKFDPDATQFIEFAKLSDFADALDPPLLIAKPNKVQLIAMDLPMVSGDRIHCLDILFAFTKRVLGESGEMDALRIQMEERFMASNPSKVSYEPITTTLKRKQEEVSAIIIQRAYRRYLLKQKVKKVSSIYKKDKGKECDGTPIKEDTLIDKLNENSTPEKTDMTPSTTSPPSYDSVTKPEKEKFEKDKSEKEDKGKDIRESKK

Row | Compound | Activity (Rattus norvegicus) | inhibition [1] | inhibition [2] | inhibition [3]
1 | CCCCCCC[C@@H](C/C=C/CCC(=O)O)OC | 7.77% |  |  | 
2 | CCCCCCC[C@H](C/C=C/CCC(=O)NCCc1ccccc1)OC | 13.8% | 58.7% | < 10% | 
3 | CCCCCCCC(C/C=C/CCC(=O)NCCc1ccccc1)OC (racemic) | 15.7% | 49.7% | < 10% | 90.2%
4 | CCCCCCCC(C/C=C/CCC(=O)O)OC (racemic) | 7.35% |  |  | 
5 | CCCCCCC[C@@H](C/C=C/CCC(=O)NCCc1ccccc1)OC | 15.9% | 74.4% | 15.5% | 94.4%
6 | CCCCCCC[C@@H](C/C=C/CCC(=O)NCCc1c[nH]c2ccccc12)OC | 29% | 87.8% | 17.2% | 100%
7 | CCCCCCC[C@H](C/C=C/CCC(=O)O)OC | 11.9% |  |  | 
8 | CCCCCCCC(C/C=C/CCC(=O)NCCc1c[nH]c2ccccc12)OC (racemic) | 36% | 88.4% | 24.3% | 100%
9 | CCCCCCC[C@H](C/C=C/CCC(=O)NCCc1c[nH]c2ccccc12)OC | 20.3% | 80.7% | 28.8% | 
10 | O=C1NC(=O)C(c2ccccc2)(c2ccccc2)N1 | 19.8% | < 10% |  | 10%
